Test results reported in ChEMBL document CHEMBL1152276, “Substituted 2-imino-5-arylidenethiazolidin-4-one inhibitors of bacterial type III secretion” (J Med Chem, 2008).
The source made the active and inactive calls. No cut-off for these calls is given here.

Tested on: Salmonella typhimurium
Test: Growth inhibition of Salmonella enterica serovar Typhimurium ATCC 14028 up to 1 mM
Assay type: functional, organism-based
Settings: Salmonella enterica subsp. enterica serovar Typhimurium
Procedure, shortened: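 Aliquots (30 μL) of a 2 mL overnight culture were dosed with 0.1, 1.0, 2.0, 3.0, 6.0 or 15.0 μL of compound in DMSO. DMSO alone in LB served as the control.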

Row | Structure (SMILES) | Activity
1 | COc1cc(/C=C2\S/C(=N\c3ccccc3)N(c3ccc(CN)cc3)C2=O)cc(OC)c1O | inactive
2 | COc1cc(/C=C2\S/C(=N\c3ccccc3)N(c3ccccc3)C2=O)cc(OC)c1O | inactive
3 | COc1cc(/C=C2\S/C(=N\c3ccccc3)N([C@@H](CCCN)C(=O)N[C@@H](Cc3ccc(-c4ccccc4)cc3)C(N)=O)C2=O)cc(OC)c1O | inactive
4 | COc1cc(/C=C2\S/C(=N\c3ccccc3)N(c3ccc(CNC(=O)OC(C)(C)C)cc3)C2=O)cc(OC)c1O | inactive
5 | COc1cc(/C=C2\S/C(=N\c3ccccc3)N([C@@H](Cc3ccc(-c4ccccc4)cc3)C(=O)N[C@@H](CCCNC(=N)N)C(N)=O)C2=O)cc(OC)c1O | inactive

Tested on: not listed separately
Test: Inhibition of Salmonella enterica serovar Typhimurium type 3 secretion system-mediated SipA protein secretion by Western blotting
Parameters: species or system Salmonella enterica subsp. enterica serovar Typhimurium
Settings: not given
Procedure, shortened: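 Bacteria were grown 18 h in LB broth and pelleted, and culture supernates were 0.2 μm-filtered. Proteins were precipitated with 10% TCA on ice for 30 min, centrifuged, acetone-washed and resolved by SDS-PAGE. Western blots were probed with polyclonal anti-SipA. IC50 was calculated from percent inhibition of secreted SipA using at least 3 inhibitor concentrations.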

Row | Structure (SMILES) | IC50
6 | COc1cc(/C=C2\S/C(=N\c3ccccc3)N(c3ccc(CN)cc3)C2=O)cc(OC)c1O | 52 µM
7 | CC(C)(C)/C=C1\S/C(=N\c2ccccc2)N(c2ccccc2)C1=O | 244 µM
8 | COc1cc(/C=C2\S/C(=N\c3ccccc3)N(C(CCCNC(=N)N)C(=O)N3Cc4ccccc4C[C@H]3C(N)=O)C2=O)cc(OC)c1O (stereo partly specified) | 115 µM
9 | COc1cc(/C=C2\S/C(=N\c3ccccc3)N([C@@H](C)C(=O)N[C@@H](C)C(N)=O)C2=O)cc(OC)c1O | 62 µM
10 | COc1cc(/C=C2\S/C(=N\c3ccccc3)N([C@H](Cc3ccc(-c4ccccc4)cc3)C(=O)N[C@@H](CCCNC(=N)N)C(N)=O)C2=O)cc(OC)c1O | 8 µM
11 | COc1cc(/C=C2\S/C(=N\c3ccccc3)N(C(CCCN)C(=O)N[C@@H](CC3CNc4ccccc43)C(N)=O)C2=O)cc(OC)c1O (mixture of isomers) | 56 µM
12 | COc1cc(/C=C2\S/C(=N\c3ccccc3)N([C@@H](C)C(=O)N[C@@H](Cc3ccc(O)cc3)C(N)=O)C2=O)cc(OC)c1O | 112 µM
13 | O=C1/C(=C/C2CCCCC2)S/C(=N\c2ccccc2)N1c1ccccc1 | 225 µM
14 | COc1ccc(N2C(=O)/C(=C/c3cc(OC)c(O)c(OC)c3)S/C2=N\c2ccccc2)cc1 | 51 µM
15 | COc1cc(/C=C2\S/C(=N\c3ccccc3)N([C@H](C)C(=O)N[C@@H](CCCNC(=N)N)C(N)=O)C2=O)cc(OC)c1O | 38 µM
16 | COc1ccc(/C=C2\S/C(=N\c3ccccc3)N(c3ccccc3)C2=O)cc1OC | 278 µM
17 | COc1cc(/C=C2\S/C(=N\c3ccccc3)N([C@@H](C)C(=O)N[C@@H](CCCN)C(N)=O)C2=O)cc(OC)c1O | 16 µM
18 | COc1cc(/C=C2\S/C(=N\c3ccccc3)N(CC(=O)O)C2=O)cc(OC)c1O | 36 µM
19 | COc1cc(/C=C2\S/C(=N\c3ccc(CN)cc3)N(c3ccccc3)C2=O)cc(OC)c1O | 101 µM
20 | COc1cc(/C=C2\S/C(=N\c3ccccc3)N(C(CCCNC(=N)N)C(=O)N3CSC[C@H]3C(N)=O)C2=O)cc(OC)c1O (stereo partly specified) | 65 µM
21 | COc1cc(/C=C2\S/C(=N\c3ccccc3)N(CCCC(=O)O)C2=O)cc(OC)c1O | 66 µM
22 | COc1cc(/C=C2\S/C(=N\c3ccccc3)N([C@@H](Cc3ccc(-c4ccccc4)cc3)C(=O)N[C@@H](CCCNC(=N)N)C(N)=O)C2=O)cc(OC)c1O | 3 µM
23 | COc1cc(/C=C2\S/C(=N\c3ccccc3)N(C(C)C(=O)N[C@@H](Cc3c[nH]c4ccccc34)C(N)=O)C2=O)cc(OC)c1O (stereo in doubt; 44a) | 30 µM
24 | COc1ccc(/N=C2\S/C(=C\c3ccncc3)C(=O)N2c2ccccc2)cc1 | 137 µM
25 | COc1ccc(N2C(=O)/C(=C/C(C)(C)C)S/C2=N\c2ccccc2)cc1 | 160 µM

Next, values leading:

Row | IC50 | Structure (SMILES)
26 | 50 µM | COc1cc(/C=C2\S/C(=N\c3ccccc3)N([C@@H](CCC(=O)O)C(=O)N[C@@H](Cc3ccc(-c4ccccc4)cc3)C(N)=O)C2=O)cc(OC)c1O
27 | 322 µM | O=C1/C(=C/c2ccc(Cl)cc2)S/C(=N\c2ccccc2)N1c1ccccc1
28 | 77 µM | COc1cc(/C=C2\S/C(=N\c3ccccc3)N([C@@H](C)C(=O)N[C@@H](CCCNC(=N)N)C(N)=O)C2=O)cc(OC)c1O
29 | 376 µM | O=C1/C(=C/c2ccncc2)S/C(=N\c2ccccc2)N1c1ccccc1
30 | 50 µM | COc1cc(/C=C2\S/C(=N\c3ccccc3)N([C@@H](CCCNC(=N)N)C(=O)N[C@@H](Cc3ccc(-c4ccccc4)cc3)C(N)=O)C2=O)cc(OC)c1O
31 | 9 µM | COc1cc(/C=C2\S/C(=N\c3ccccc3)N([C@H](C)C(=O)N[C@@H](CCCN)C(N)=O)C2=O)cc(OC)c1O
32 | 32 µM | COc1cc(/C=C2\S/C(=N\c3ccccc3)N([C@@H](CCCN)C(=O)N[C@@H](C)C(N)=O)C2=O)cc(OC)c1O
33 | 4 µM | COc1cc(/C=C2\S/C(=N\c3ccccc3)N(CCCC(=O)OC(C)(C)C)C2=O)cc(OC)c1O
34 | 83 µM | COc1cc(/C=C2\S/C(=N\c3ccccc3)N(c3ccccc3)C2=O)cc(OC)c1O
35 | 41 µM | COc1cc(/C=C2\S/C(=N\c3ccccc3)N(C(CCCNC(=N)N)C(=O)N[C@@H](C)C(N)=O)C2=O)cc(OC)c1O (stereo partly specified)
36 | 13 µM | COc1cc(/C=C2\S/C(=N\c3ccccc3)N([C@@H](CCCN)C(=O)N[C@@H](Cc3ccc(-c4ccccc4)cc3)C(N)=O)C2=O)cc(OC)c1O
37 | 54 µM | COc1cc(/C=C2\S/C(=N\c3ccccc3)N(CCCCCCN)C2=O)cc(OC)c1O
38 | 52 µM | COc1cc(/C=C2\S/C(=N\c3ccccc3)N(C(CCCN)C(=O)N[C@H](CC3CNc4ccccc43)C(N)=O)C2=O)cc(OC)c1O (mixture of isomers)
39 | 55 µM | COc1cc(/C=C2\S/C(=N\c3ccccc3)N(C(Cc3ccc(-c4ccccc4)cc3)C(=O)N[C@@H](CCCN)C(N)=O)C2=O)cc(OC)c1O (single isomer, unassigned)
40 | 52 µM | COc1cc(/C=C2\S/C(=N\c3ccccc3)N(C(C(=O)N[C@@H](Cc3ccc(O)cc3)C(N)=O)C(C)C)C2=O)cc(OC)c1O (stereo partly specified)
41 | 45 µM | COc1cc(/C=C2\S/C(=N\c3ccccc3)N(c3ccc(CNC(=O)OC(C)(C)C)cc3)C2=O)cc(OC)c1O
42 | 278 µM | COc1ccc(N2C(=O)/C(=C/C3CCCCC3)S/C2=N\c2ccccc2)cc1
43 | 26 µM | CSc1ccc(/C=C2\S/C(=N\c3ccccc3)N(c3ccccc3)C2=O)cc1
44 | 29 µM | COc1cc(/C=C2\S/C(=N\c3ccccc3)N(C(C)C(=O)N[C@@H](Cc3c[nH]c4ccccc34)C(N)=O)C2=O)cc(OC)c1O (stereo in doubt; 44b)

Tested on: Salmonella enterica subsp. enterica serovar Typhimurium
Test: Inhibition of Salmonella enterica serovar Typhimurium type 3 secretion system-mediated SipA protein secretion at 1 uM by Western blotting
Settings: not given

Row | Activity | Structure (SMILES)
45 | Active | COc1cc(/C=C2\S/C(=N\c3ccccc3)N(CCCC(=O)OC(C)(C)C)C2=O)cc(OC)c1O
46 | Active | COc1cc(/C=C2\S/C(=N\c3ccccc3)N(CC(=O)O)C2=O)cc(OC)c1O
